XiGFP reactiv: activators of X-chromosome reactivation in mouse fibroblasts. XiGFP mouse fibroblasts, % GFP-positive cells imaging, 3 d; cells co-treated with 5-aza-dC sensitizer; scaled so ellipticine positive control = 100%. activation, % at 7.58 µM. actives 0.055% (n = 360,000). AID 743238;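 active = mean normalized replicate activation at least 10% and every replicate at or above 10%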
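Schedule: 3 d treatment, 15 min room-temperature fixation; system: 68-5-11 XiGFP fibroblast line; buffer or medium: DMEM plus 5-aza-dC sensitizer; control set: ellipticine 6 µM positive control; compound: one concentration, pinned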
FN deposition inh: fibronectin deposition inhibition. AH1F fibroblasts, Alexa488-fibronectin deposition fluorescence, overnight. inhibition, % at 12.6 µM. actives 0.086% (n = 350,000);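 active = mean inhibition across replicates of 30% or more, regardless of how many single replicates reach that level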
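Measured by – fluorescence 485/525 nm · System – AH1F fibroblast monolayer, labelled fibronectin deposition · Amount – 10000 cells per well · Buffer or medium – serum-reduced DMEM (2% serum) · Doses – single dose, pinned · Also added – fluorescent fibronectin at 24 nM final · Schedule – 1 h cell attachment, overnight exposure to compound and label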
LGR2 antag: blocks bursicon-induced cAMP signaling via Drosophila LGR2; HEK293 LGR2, CRE-luciferase, bursicon-stimulated, 4 h; inhibition, % at 9.99 µM; actives 0.35% (n = 380,000);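 active = drop in luminescence signal, shown as inhibition above about 50% in the replicate tests, limit read from the data, passing the limit was not always enough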;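 note: agonist challenge used bursicon conditioned medium at about half maximal strength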
TWEAK-Fn14 inh: TWEAK-Fn14 signaling inhibition; TWEAK-stimulated Fn14 reporter cells, luciferase luminescence, 8 h; inhibition, % at 10 µM; actives 2% (n = 360,000); in the data active = inhibition above about 50%
EWS-Fli inh: EWS/Fli transcriptional activity inhibition; A673 NR0B1-luciferase reporter, viability-normalised; actives 0.67% (n = 350,000); inhibition, % at 12.6 µM;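 active = mean inhibition of at least 50% after viability correction, with every replicate also passing that limit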;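 note: firefly luciferase signal divided by Alamar Blue viability fluorescence both relative to DMSO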
TROY signal inh: TROY signaling inhibition | Q293 LMP1-TROYcd NF-kB luciferase reporter, 4 h | inhibition, % at 10 µM | actives 0.98% (n = 360,000) | AID 1347056;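 active = compounds whose plate-normalised and pattern-corrected inhibition of the luciferase reporter signal at the single screening dose is 50% or more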
Numbers stand for hits; . = inactive; ? = inconclusive; / = not tested or not shown. Most compounds without a hit are left out; they make up all but 2.3% or so of the library.

SMILES	XiGFP reactiv	FN deposition inh	LGR2 antag	TWEAK-Fn14 inh	EWS-Fli inh	TROY signal inh
CC(C)NC(=O)N(C)C[C@H]1Oc2ccc(NC(=O)CCN3CCOCC3)cc2C(=O)N([C@H](C)CO)C[C@@H]1C	.	39	.	.	.	.
O=C(Nc1ccc([N+](=O)[O-])cc1)C(=O)Nc1cccc(C(=O)O)c1	.	.	98	.	91	.
Cc1nn(-c2ccccc2)c(Cl)c1/C=C1\SC(=S)NC1=O	/	/	/	.	/	51
CC(=O)c1ccc(NC(=O)c2ccc(NC(=O)CCS(=O)(=O)c3cccs3)cc2)cc1	.	.	.	.	.	51
COc1ccc(-c2cc3nc(NCCN4CCCC4)n(C)c(=O)c3s2)cc1OC	.	.	.	.	.	.
CN1C[C@@H]2[C@H](c3ccccc31)[C@@H](CO)N2C(=O)C1CCCCC1	.	/	.	/	.	/
O=C(CCN1C(=O)/C(=C/c2cccs2)SC1=S)Nc1cccc(O)c1	.	.	.	.	.	54
Cn1c(=O)c2c(nc(NCCNC(=O)c3ccco3)n2Cc2ccc(F)cc2)n(C)c1=O	.	.	.	.	.	.
CCCCCCCCN1C(=O)[C@H](CC(=O)NCC2CCCCC2)C[C@@]2(C(=O)OCC)CCC=C12	.	.	.	/	.	/
CS(=O)(=O)N1CCCCC1c1cc(C(=O)Nc2ccc3c(c2)OCO3)no1 (stereo unspecified)	.	.	.	.	.	.
CCC(C)(C)c1ccc(OCCCC[n+]2ccccc2)c(C(C)(C)CC)c1	.	/	.	79	.	51
C[C@@H]1CCCCO[C@@H](CN(C)S(=O)(=O)c2cn(C)cn2)[C@@H](C)CN([C@@H](C)CO)C(=O)c2cc(NS(=O)(=O)c3cn(C)cn3)ccc2O1	.	.	.	/	.	/
C[C@]12CC[C@@H]3c4cc(O)c(O)cc4CC[C@H]3[C@@H]1CC[C@@H]2O	.	.	.	.	.	.
O=C(C[C@H]1C=C[C@H](NC(=O)Cc2cccnc2)[C@@H](CO)O1)NCc1ccc2c(c1)OCO2	.	/	.	/	.	/
Cc1ccc(C(=O)O/N=C(\N)c2nonc2N)cc1	.	.	78	55	.	66
CC(C)CC(=O)/C(=C/c1ccc(N(C)C)cc1)n1cncn1	.	.	.	.	.	.
COc1cccc(CNc2nc3cc(-c4ccc(C)cc4)sc3c(=O)n2C)c1OC	.	.	.	.	.	.
C[C@H](CO)N1C[C@H](C)[C@@H](CN(C)S(=O)(=O)c2cn(C)cn2)Oc2c(NC(=O)CCCN(C)C)cccc2C1=O	.	/	/	/	/	/
Cc1ccsc1C1C(C#N)=C(N)Oc2n[nH]c(C)c21 (stereo unspecified)	.	/	.	61	.	.
COc1ccccc1C(=O)NNC(=O)C12CC3CC(CC(C3)C1)C2	.	.	.	.	.	.
O=c1cc(-c2ccc(O)cc2)oc2c1ccc1ccccc12	.	.	.	.	.	63
CCC(C)NC(=O)c1c(N)n(/N=C/c2cccnc2)c2nc3ccccc3nc12 (stereo unspecified)	/	/	/	51	/	.
c1csc(CNc2ccc3c(c2)OCCO3)c1	.	.	51.4	62.6	.	.
O=C(c1cc(COc2cccc3cnccc23)on1)N1CCC(c2ccccc2Cl)C1 (stereo unspecified)	.	.	.	.	.	54.0
C[C@H]1CN([C@@H](C)CO)S(=O)(=O)c2ccc(-c3cccc(C(=O)N(C)C)c3)cc2O[C@@H]1CN(C)C(=O)Nc1ccc(F)cc1	.	.	.	/	.	/
SMILES	XiGFP reactiv	FN deposition inh	LGR2 antag	TWEAK-Fn14 inh	EWS-Fli inh	TROY signal inh
CCOCCOC(=O)c1[nH]c2c(c1C)C(=O)CC(c1ccc(OC)c(OC)c1)C2 (stereo unspecified)	.	.	.	.	.	.
C[C@H](CO)N1C[C@H](C)[C@@H](CN(C)C)Oc2cc(C#Cc3cccnc3)ccc2S1(=O)=O	.	.	.	/	.	/
Cc1cc(NCCCn2ccnc2)n2ncc(-c3ccc(Cl)cc3)c2n1	/	/	/	68	/	70
Cc1ccc2[nH]c(C)c(/C=C/c3cc[n+](C)cc3)c2c1	45.3	.	.	.	.	.
COc1cc(OC)c(OC)cc1CNCCNC(=O)c1ccco1	.	.	.	96.0	.	.
Cc1cc(C)nc(SC2=CS(=O)(=O)c3ccccc32)n1	/	.	/	53	/	.
O=C(c1cc(-c2ccccc2)n[nH]1)N1CCc2c([nH]c3ccccc23)C1c1ccccn1 (stereo unspecified)	.	.	.	59	.	.
Cc1cc(C)c(C(=O)/C=C/c2ccc3c(c2)OCO3)c(=O)[nH]1	.	/	.	.	.	.
S=C(Nc1cccc2ccccc12)Nc1cccc2ccccc12	.	.	.	92.0	.	.
CCCCSC(=S)NC1CCS(=O)(=O)C1 (stereo unspecified)	.	.	.	57	.	.
CC(C)C(NC(=O)C1CCCCC1)C(=O)Nc1ccc2c(c1)OCCO2 (stereo unspecified)	/	.	/	63	/	.
CC(C)N1CCc2c(sc(NC(=O)c3cc4cc([N+](=O)[O-])ccc4s3)c2C(N)=O)C1	65	.	.	.	?	.
COc1ccc(N2CCN(C(=O)c3ccc(CNS(=O)(=O)c4ccc(C)cc4)cc3)CC2)cc1	.	.	.	.	.	.
CCC(=O)Nc1ccc2c(c1)C(=O)N(C)C[C@H](OC)[C@H](C)CN(CC1CCCCC1)[C@@H](C)CO2	.	.	.	/	.	/
COCC(=O)N1CC(=O)N2[C@@H](CO)[C@H](c3ccc(C#CC(C)C)cc3)[C@@H]2C1	.	/	.	/	.	/
CCOC(=O)C(c1ccccc1)C(Nc1ccc(F)cc1)c1ccccn1 (stereo unspecified)	.	.	.	.	.	.
O=[N+]([O-])c1ccc(-c2cnc(SCc3ccccc3Cl)[nH]2)cc1	/	/	/	.	/	.
Cc1ccc(S(=O)(=O)Nc2ccc3c(c2)CC(=O)N([C@H](C)CO)C[C@@H](C)[C@@H](CN(C)S(C)(=O)=O)O3)cc1	.	.	.	/	.	/
COc1ccc(-c2cc3nc(NCc4ccc(N(C)C)cc4)n(C)c(=O)c3s2)cc1OC	.	/	74	80	.	.
O=C(O)C1CC(=O)N(c2ccc3c(c2)OCCO3)C1 (stereo unspecified)	/	.	/	63	/	.
O=c1cc(-c2ccccc2)nc(Sc2ccc([N+](=O)[O-])cc2[N+](=O)[O-])[nH]1	.	.	.	52	.	.
O=c1oc(-c2ccccc2)cc2ccccc12	/	/	.	.	.	.

Screening results deposited in PubChem by several laboratories.
